The target in data set [1] is Maltase-glucoamylase (Homo sapiens) (UniProt O43451). The data set is described as follows: Inhibition of alpha-glucosidase in 1.20 mg/200 uL.
Data set [2] is described as follows: Cytotoxicity against E6SM cells. The class given is cell-based. As to conditions: human, read-out: MIC. Summed up:
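Microscopic scoring of E6SM cell cultures; minimal cytotoxic concentration is the concentration causing a detectable alteration of normal cell morphology.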

The subject of a further data set is Vaccinia virus. The data set is described as follows: Antiviral activity against vaccinia virus. The class given is functional. The settings on record: Orthopoxvirus vaccinia. Summed up:
(§1)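 Antiviral test in E6SM cell cultures; the minimum inhibitory concentration is the level that reduces virus-induced cytopathogenicity by 50%.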

Another data set concerns Human alphaherpesvirus 2. Nature of the data set: Antiviral activity against HSV2 G. The class given is functional. As to conditions: Human alphaherpesvirus 2, G. Summed up: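 Virus-induced cytopathogenicity in E6SM cell cultures; value is the concentration needed to reduce cytopathogenicity by 50%.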
Data set [3] concerns Vesicular stomatitis virus. Nature of the data set: Antiviral activity against VSV. The class given is functional. Summed up: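 Tested in both E6SM and HeLa cell cultures; the minimum inhibitory concentration is the level that reduces virus-induced cytopathogenicity by 50%.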
Data set [4] deals with Human alphaherpesvirus 1. Nature of the data set: Antiviral activity against HSV1 KOS. As to conditions: Human alphaherpesvirus 1, KOS. The class given is functional. Summed up: as §1
Data set [5] concerns Human alphaherpesvirus 1. The data set is described as follows: Antiviral activity against HSV1 TK KOS ACVr. The class given is functional. The settings on record: Human alphaherpesvirus 1, TK KOS ACVr. Summed up: as §1
Data set [6] relates to Respiratory syncytial virus. Nature of the data set: Antiviral activity against RSV. The settings on record: human respiratory syncytial virus. The class given is functional. Summed up:
(§2)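 Antiviral test in HeLa cell cultures; the minimum inhibitory concentration is the level that reduces virus-induced cytopathogenicity by 50%.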

Data set [7] is described as follows: Cytotoxicity against HeLa cells. As to conditions: human, read-out: MIC. The class given is cell-based. Summed up: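 HeLa cell cultures examined by microscopy; the minimal cytotoxic concentration is the level that causes a microscopically detectable alteration of normal cell morphology.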
The next data set has as its system CCRF-CEM. Nature of the data set: Cytostatic activity against human CEM/0 cells. The class given is functional, cell-based. Summed up:
(§3)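 Tumour cell proliferation assay; IC50 is the compound concentration that inhibits cell proliferation by 50%.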

Data set [8] in a line: Cytostatic activity against mouse L1210/0 cells. The class given is functional, cell-based. Summed up: as §3
The next data set has as its system MOLT-4. The data set is described as follows: Cytostatic activity against human Molt4/C8 cells. The class given is functional, cell-based. Summed up: as §3
For a further data set, the system named is Coxsackievirus B4. Nature of the data set: Antiviral activity against CV B4. The class given is functional. The settings on record: Enterovirus B. Summed up:
as §2

Here are results for 16 compounds from ChEMBL document CHEMBL1141413, “Cinnamacrins A-C, cinnafragrin D, and cytostatic metabolites with alpha-glucosidase inhibitory activity from Cinnamosma macrocarpa” (J Nat Prod, 2007).

By inhibition is commonly meant the change of the read-out against control, counted positive when it falls. The IC50 is the midpoint of a concentration-inhibition curve.

Values after ≈ are worked out from the molar mass of the structure shown. Active and inactive are the calls of the source. The calls are words filed in the database; no cut-off is given here.

Sequence of Maltase-glucoamylase (Homo sapiens) (O43451 whole entry, looked up): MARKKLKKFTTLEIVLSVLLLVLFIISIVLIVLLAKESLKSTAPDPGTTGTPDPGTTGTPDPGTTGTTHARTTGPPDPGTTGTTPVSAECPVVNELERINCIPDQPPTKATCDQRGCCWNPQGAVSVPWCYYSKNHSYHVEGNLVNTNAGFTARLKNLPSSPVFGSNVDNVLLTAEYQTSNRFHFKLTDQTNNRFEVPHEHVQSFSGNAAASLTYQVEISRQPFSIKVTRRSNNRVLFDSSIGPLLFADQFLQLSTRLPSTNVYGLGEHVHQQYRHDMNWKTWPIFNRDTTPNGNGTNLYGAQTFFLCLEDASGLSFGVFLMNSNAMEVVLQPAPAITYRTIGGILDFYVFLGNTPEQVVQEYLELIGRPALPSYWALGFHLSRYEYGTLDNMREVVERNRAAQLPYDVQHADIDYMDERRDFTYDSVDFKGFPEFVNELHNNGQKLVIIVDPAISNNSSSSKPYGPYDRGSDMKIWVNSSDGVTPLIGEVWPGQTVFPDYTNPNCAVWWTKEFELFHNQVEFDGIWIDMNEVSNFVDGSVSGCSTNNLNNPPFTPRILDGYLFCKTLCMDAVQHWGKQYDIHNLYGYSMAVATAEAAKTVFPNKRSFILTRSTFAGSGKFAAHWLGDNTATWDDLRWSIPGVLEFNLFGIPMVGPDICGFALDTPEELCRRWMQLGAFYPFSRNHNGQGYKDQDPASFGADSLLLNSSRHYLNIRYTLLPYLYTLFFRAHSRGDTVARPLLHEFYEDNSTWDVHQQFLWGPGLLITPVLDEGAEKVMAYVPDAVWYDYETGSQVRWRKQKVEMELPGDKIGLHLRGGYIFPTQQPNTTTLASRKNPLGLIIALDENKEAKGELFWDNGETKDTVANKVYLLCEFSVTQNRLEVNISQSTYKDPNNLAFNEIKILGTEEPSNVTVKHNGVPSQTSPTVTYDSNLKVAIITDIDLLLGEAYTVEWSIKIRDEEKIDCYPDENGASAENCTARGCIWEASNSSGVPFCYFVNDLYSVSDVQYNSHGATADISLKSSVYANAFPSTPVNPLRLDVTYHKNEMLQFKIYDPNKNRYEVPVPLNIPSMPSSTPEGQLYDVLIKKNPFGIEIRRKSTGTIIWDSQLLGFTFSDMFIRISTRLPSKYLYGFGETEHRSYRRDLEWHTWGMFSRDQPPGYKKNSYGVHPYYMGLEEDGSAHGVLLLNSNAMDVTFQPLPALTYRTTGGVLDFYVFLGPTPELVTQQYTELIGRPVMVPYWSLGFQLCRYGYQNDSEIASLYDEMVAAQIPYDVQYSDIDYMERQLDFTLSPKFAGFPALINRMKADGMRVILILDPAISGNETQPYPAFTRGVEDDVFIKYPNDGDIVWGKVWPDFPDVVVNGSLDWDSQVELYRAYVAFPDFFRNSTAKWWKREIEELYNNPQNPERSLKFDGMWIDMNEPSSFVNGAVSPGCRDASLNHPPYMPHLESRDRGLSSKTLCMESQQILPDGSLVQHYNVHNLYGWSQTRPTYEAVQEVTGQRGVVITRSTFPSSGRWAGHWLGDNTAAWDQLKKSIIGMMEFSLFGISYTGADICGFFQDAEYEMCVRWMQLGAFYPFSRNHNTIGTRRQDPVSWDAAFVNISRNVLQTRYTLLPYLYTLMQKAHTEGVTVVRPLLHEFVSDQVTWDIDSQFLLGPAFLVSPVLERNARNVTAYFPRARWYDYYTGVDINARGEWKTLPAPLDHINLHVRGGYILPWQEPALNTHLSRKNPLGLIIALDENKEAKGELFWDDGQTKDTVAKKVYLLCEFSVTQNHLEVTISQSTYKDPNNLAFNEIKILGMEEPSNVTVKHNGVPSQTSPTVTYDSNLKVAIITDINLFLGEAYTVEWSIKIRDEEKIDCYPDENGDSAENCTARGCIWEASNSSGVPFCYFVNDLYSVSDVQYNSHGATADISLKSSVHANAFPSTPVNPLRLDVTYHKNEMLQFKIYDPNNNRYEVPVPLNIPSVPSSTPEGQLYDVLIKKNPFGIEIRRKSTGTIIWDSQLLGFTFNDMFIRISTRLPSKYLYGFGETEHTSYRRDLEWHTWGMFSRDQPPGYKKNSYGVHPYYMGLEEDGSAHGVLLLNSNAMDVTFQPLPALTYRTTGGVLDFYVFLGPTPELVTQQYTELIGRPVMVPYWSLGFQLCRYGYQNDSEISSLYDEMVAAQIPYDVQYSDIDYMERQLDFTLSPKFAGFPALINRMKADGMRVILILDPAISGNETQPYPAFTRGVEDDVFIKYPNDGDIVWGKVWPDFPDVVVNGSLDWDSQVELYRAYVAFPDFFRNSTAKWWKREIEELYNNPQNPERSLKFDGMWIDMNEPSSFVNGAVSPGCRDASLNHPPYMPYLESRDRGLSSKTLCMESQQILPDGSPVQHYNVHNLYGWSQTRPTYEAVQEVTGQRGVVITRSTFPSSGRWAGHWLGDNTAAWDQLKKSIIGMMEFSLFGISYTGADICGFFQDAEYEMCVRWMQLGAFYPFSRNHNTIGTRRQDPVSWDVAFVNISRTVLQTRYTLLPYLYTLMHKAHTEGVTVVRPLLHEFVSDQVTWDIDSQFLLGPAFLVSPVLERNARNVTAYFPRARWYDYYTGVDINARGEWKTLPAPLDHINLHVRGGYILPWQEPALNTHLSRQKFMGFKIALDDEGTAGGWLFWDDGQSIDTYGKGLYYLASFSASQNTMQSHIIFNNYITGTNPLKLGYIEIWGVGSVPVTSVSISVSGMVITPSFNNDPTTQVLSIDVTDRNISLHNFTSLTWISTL

Take `CC(=O)O[C@@H]1[C@@H](O[C@H]2O[C@@H]3O[C@H](C4=C[C@@H](OC(C)=O)[C@H]5C(C)(C)CCC[C@]5(C)[C@@]4(O)C=O)O[C@@]34C2=C[C@@H](OC(C)=O)[C@H]2C(C)(C)CCC[C@@]24C)C2=C(C(=O)OC2)[C@@]2(C)CCCC(C)(C)[C@H]12`: the result in [1] was inactive.
Turning to `CC1(C)CCC[C@]2(C)C3=C(C=C[C@@H]12)C(=O)OC3`, the result in data set [1] was inactive.
In the case of `CC1(C)CCC[C@]2(C)[C@H](C=O)C(C=O)=CC[C@@H]12`, the outcome in data set [1] was inactive.
Regarding `Nc1nc2c(ncn2COCCO)c(=O)[nH]1` [ACYCLOVIR], the MCC in data set [2] was over 500000 nM. Also, the MIC against Vaccinia virus is over 500 µM; in the data set on Human alphaherpesvirus 2 it was 0.48 µM (≈ 0.108 µg/mL); in [3], over 500 µM; in the data set on Human alphaherpesvirus 1 [4], 0.48 µM (≈ 0.108 µg/mL); with Human alphaherpesvirus 1 [5] it was 60 µM (≈ 13.5 µg/mL).
For the compound `OC[C@H]1NC[C@H](O)[C@@H](O)[C@@H]1O`, in [1], the inhibition turned out to be 100%.
Turning to `CC(=O)O[C@@H]1C=C(C2O[C@@H]3OC(O)C4=C[C@@H](OC(C)=O)[C@H]5C(C)(C)CCC[C@]5(C)[C@]43O2)[C@](O)(C=O)[C@@]2(C)CCCC(C)(C)[C@H]12` (stereo partly drawn) [CAPSICODENDRIN], the MIC (in [6]; in the data set on Vaccinia virus; in the data set with Human alphaherpesvirus 2; with Coxsackievirus B4; in data set [3]; with Human alphaherpesvirus 1 [4]) was over 1.03 µM throughout. The compound also displayed an MIC against Human alphaherpesvirus 1 [5] of over 1.03 µM. Also, the MCC in [2] is at least 1030 nM; in data set [7], 5.16 µM. Besides, the IC50 with CCRF-CEM is 860 nM; in data set [8] it was 1210 nM; in the data set with MOLT-4, 940 nM. The same compound returned an inhibition in [1] of 89.4%.
In the case of `CC(=O)OC1=CC2=C(COC2=O)[C@@]2(C)CCCC(C)(C)[C@H]12`, the result in data set [1] was inactive.
Turning to `CC(=O)O[C@@H]1C=C(C=O)[C@](O)(C=O)[C@@]2(C)CCCC(C)(C)[C@H]12` [CINNAMODIAL], the MIC (in [6]; in the data set with Vaccinia virus; with Human alphaherpesvirus 2; with Coxsackievirus B4; in [3]; against Human alphaherpesvirus 1 [4]) was over 2.06 µM in each case. In the data set on Human alphaherpesvirus 1 [5], this compound displayed an MIC of over 2.06 µM. For the same compound, the MCC in data set [2] was at least 2060 nM; in data set [7], 10.3 µM. Further, the IC50 in the data set with CCRF-CEM came to 1610 nM; in data set [8] it was 580 nM; in the data set with MOLT-4 it was 1510 nM. This compound also registered an inhibition in data set [1] of 78.2%.
In the case of `CC1(C)CCC[C@]2(C)[C@H]3COC(=O)C3=CC[C@@H]12`, the result in data set [1] was inactive.
For the compound `CC(=O)O[C@@H]1[C@H]([C@@H]2C3=C(C(=O)OC3)[C@@]3(C)CCCC(C)(C)[C@@H]3[C@@H]2OC(C)=O)C2=C(C(=O)OC2)[C@@]2(C)CCCC(C)(C)[C@H]12`, the outcome in data set [1] was inactive.
With `CC(=O)O[C@@H]1C=C([C@@H]2O[C@@H]3O[C@H](O)C4=C[C@@H](OC(C)=O)[C@H]5C(C)(C)CCC[C@]5(C)[C@]43O2)[C@](O)(C=O)[C@@]2(C)CCCC(C)(C)[C@H]12`, the outcome in data set [1] was inactive.
Still for that read-out and setting: the value for `CC1=C(C(=O)O)C(=O)C2=C3[C@@](C)(CCC[C@]13C)CO2` was “inactive”.
Consider `CC(=O)O[C@@H]1C=C2C3OC4OC5OC(O[C@@]24[C@@]2(C)CCCC(C)(C)[C@H]12)C1=C[C@@H](OC(C)=O)[C@H]2C(C)(C)CCC[C@]2(C)[C@]15O3`, for which the outcome in data set [1] was inactive.
As to `COC1O[C@H]2O[C@H](C3=C[C@@H](OC(C)=O)[C@H]4C(C)(C)CCC[C@]4(C)[C@@]3(O)C=O)O[C@@]23C1=C[C@@H](OC(C)=O)[C@H]1C(C)(C)CCC[C@@]13C` (stereo partly drawn), the inhibition in data set [1] worked out at 26.5%.
In the case of `NC(=O)c1ncn([C@@H]2O[C@H](CO)[C@@H](O)[C@H]2O)n1` [RIBAVIRIN], the MIC was 60 µM (≈ 14.7 µg/mL) in data set [6], over 500 µM in the data set on Coxsackievirus B4 and 300 µM (≈ 73.3 µg/mL) in data set [3]. For the same compound, the MCC in data set [7] is over 500 µM.
Turning to `CC(C)=CCC/C(C)=C/CC/C(C)=C/CC[C@]1(C)CCc2cc(O)cc(C)c2O1`, the outcome in [1] was inactive.
